Experimental data reported in ChEMBL document CHEMBL1130414, “Muscarinic analgesics with potent and selective effects on the gastrointestinal tract: potential application for the treatment of irritable bowel syndrome” (J Med Chem, 1997).

Tests used:
Mustela putorius furo [1] = assay: Minimum intravenous effective dose required to inhibit jejunal motility in ferrets; type: functional
In short: (§1)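 Anesthetized male ferrets (800–1200 g), fasted 24 h before surgery, dosed iv. Spontaneous jejunal motility recorded manometrically via catheters inserted into jejunum. Value is minimum effective (threshold) dose inhibiting motility; each animal its own control; number of determinations recorded, SEM given when replicates differed.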

Mustela putorius furo [2] = assay: Intravenous effective dose required to produce a 1 mV increase in transmural potential difference in ferrets (GI side effect); type: functional
In short: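 Anesthetized male ferrets (800–1200 g), fasted 24 h before surgery, dosed iv. Transmural potential difference across jejunal wall measured with calomel half-cells and salt bridges (one in luminal fluid, other via wick electrode in serosal fluid) to an electrometer. Value is dose giving >1 mV rise in potential difference; each animal its own control.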

Mus musculus = assay: Analgesic activity measured using mouse writhing antinociceptive assay after subcutaneous administration; type: functional; details: sc
In short: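 Male Cr1:CF1 mice, groups of 5–10, given vehicle or compound sc; 25 min later 0.5% acetic acid ip. Writhes per mouse counted in individual chambers 5–10 min after acid (30–35 min post-dose), expressed as mean writhes over 5 min. ED50 from linear regression.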

[3] = molecular target: Muscarinic acetylcholine receptor; assay: Binding affinity against Muscarinic acetylcholine receptor using [3H]oxotremorine-M as radioligand in rat cortex
In short: (§2)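 Rat cortex radioligand displacement with [³H]oxotremorine-M, which labels the agonist conformational state of muscarinic receptors without subtype selectivity. Affinity is reported as Ki (nM) ± SEM.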

[4] = molecular target: Muscarinic acetylcholine receptor; assay: Binding affinity against Muscarinic acetylcholine receptors using [3H]oxotremorine-M as radioligand in rat cortex; in short: as §2
Mustela putorius furo [5] = assay: Minimum intravenous effective dose required to inhibit spontaneous motility in ferrets; type: functional; in short: as §1
[6] = Mean plasma concentration measured 1 h following an oral dose of 30 mg/kg; type: ADME, organism-based; parameters: dose 30 mg/kg, route oral
In short: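 Rats dosed orally at 30 mg/kg; parent compound plasma concentration measured 1 h after dosing, reported as mean.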

Compound | Dose (Mustela putorius furo [1]) [mg/kg] | ED (1mV) (Mustela putorius furo [2]) [mg/kg] | ED50 (Mus musculus) [mg/kg] | Ki [3] [nM] | Ki [4] [nM] | ED50 (Mustela putorius furo [5]) [mg/kg] | concentration at 1 h [6] [ng/mL]
FC(F)(F)CCCSc1nsnc1C1CN2CCCC1C2 (racemic) | 0.001 | 0.03 | 0.1 | 0.4 |  |  | 
CCCCOc1nsnc1C1=CCCN(C)C1 | 0.003 | 0.007 | 0.41 |  | 1.4 |  | 
FC(F)(F)CCSc1nsnc1[C@@H]1CN2CCC[C@@H]1C2 | 0.003 | 0.01 | 0.1 |  | 0.44 |  | 
CCCCSc1nsnc1C1CN2CCC1CC2 (configuration not stated) [VEDACLIDINE] | 0.003 | 0.01 | 0.19 |  | 0.4 |  | 
C=CCCCCOc1nsnc1C1=CCCN(C)C1 | 0.03 | 0.003 | 0.9 |  | 3 |  | 
FC(F)(F)CCCSc1nsnc1[C@@H]1CN2CCC[C@H]1C2 |  | >0.03 | > 10 |  | 25 | 0.0047 | 
CN1[C@@H]2CC[C@H]1C[C@@H](OC(=O)C(CO)c1ccccc1)C2 (some centres not stated) [ATROPINE] |  | >0.03 | > 30 |  |  | 0.00073 | 
CCCCSc1nsnc1C1=CCCNC1 | 0.03 | 0.03 | 0.14 |  | 3.5 |  | 
CN1CCC=C(c2nsnc2SCCCc2cccs2)C1 | 0.03 | 0.03 | > 10 |  | 10 |  | 
FC(F)(F)CCCSc1nsnc1[C@H]1CN2CCC[C@H]1C2 |  | 0.015 | 0.1 |  | 0.42 | 0.00017 | 805
CN1CCC=C(c2nsnc2SCCCc2ccccc2)C1 | 0.01 | 0.03 | > 10 |  | 1 |  | 
CCCCSc1nsnc1[C@@H]1CN2CCC[C@@H]1C2 | 0.001 | 0.001 | 0.19 |  | 0.45 |  | 21
CN1CC[C@]23c4c5ccc(O)c4O[C@H]2[C@@H](O)C=C[C@H]3[C@H]1C5 [MORPHINE] |  |  | 0.3 |  |  |  | 
CCCCCCSc1nsnc1C1=CCCN(CC)C1 | >0.03 | >0.03 | > 10 |  | 18 |  | 
CCCCSc1nsnc1C1CN2CCCC1C2 (racemic) | 0.001 | 0.001 | 0.03 |  | 0.36 |  | 
FC(F)(F)CCCSc1nsnc1[C@H]1CN2CCC[C@@H]1C2 |  | >0.03 | 1.8 |  | 9.6 | 0.0053 | 
FC(F)(F)CCCCSc1nsnc1[C@@H]1CN2CCC[C@@H]1C2 | 0.001 | 0.01 | 0.07 |  | 0.24 |  | 
CC(C)CCCSc1nsnc1C1CN2CCCC1C2 (racemic) | 0.03 | 0.003 | 0.95 |  | 0.91 |  | 
FC(F)(F)CCCSc1nsnc1[C@@H]1CN2CCC[C@@H]1C2 |  | 0.002 | 0.35 |  | 0.33 | 0.017 | 
CCCCCCSc1nccnc1C1CN2CCC1CC2 (configuration not stated) | >0.03 | >0.03 | 2.3 |  | 4 |  | 
CCCCSc1nccnc1C1CN2CCC1CC2 (configuration not stated) | 0.003 | 0.03 | 3.2 |  | 0.5 |  | 
